Reference: ChEMBL document CHEMBL3608253, “Hybrid compounds with two redox centres: modular synthesis of chalcogen-containing lapachones and studies on their antitumor activity” (Eur J Med Chem, 2015)
The source made the active and inactive calls. No cut-off for these calls is given here.

Key:
[1] = Selectivity ratio of IC50 for mouse L929 cells to IC50 for human HCT8 cells; type: ADME, cell-based; conditions: L929 cells versus HCT8 cells, read-out: Ratio IC50
[2] = Selectivity ratio of IC50 for chinese hamster V79 cells to IC50 for human MDA-MB-435 cells; type: ADME, cell-based; conditions: V79 cells versus MDA-MB-435 cells, read-out: Ratio IC50
[3] = Selectivity ratio of IC50 for human PBMC to IC50 for human HCT8 cells; type: ADME, cell-based, HCT-8; conditions: PBMC versus HCT8 cells, read-out: Ratio IC50
[4] = Selectivity ratio of IC50 for mouse L929 cells to IC50 for human MDA-MB-435 cells; type: ADME, cell-based; conditions: L929 cells versus MDA-MB-435 cells, read-out: Ratio IC50
[5] = Selectivity ratio of IC50 for MDCK cells to IC50 for human PC3 cells; type: ADME, cell-based; conditions: dog (MDCK), MDCK cells versus PC3 cells, read-out: Ratio IC50
[6] = Selectivity ratio of IC50 for mouse L929 cells to IC50 for human PC3 cells; type: ADME, cell-based; conditions: L929 cells versus PC3 cells, read-out: Ratio IC50
Summary of the method: (§1)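 L929 mouse fibroblasts were grown in MEM with Earle's salts and cancer lines in RPMI 1640, each with 10% FBS and 2 mM L-glutamine at 37 °C, 5% CO2. MTT at 0.5 mg/mL for 3 h, formazan dissolved in DMSO, A550 as % of vehicle control. IC50 fitted by nonlinear regression, three independent experiments. Ratio is L929 IC50 / cancer-line IC50.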

[7] = Selectivity ratio of IC50 for mouse L929 cells to IC50 for human PC3M cells; type: ADME, cell-based; conditions: L929 cells versus PC3M cells, read-out: Ratio IC50; summary of the method: as §1
[8] = Selectivity ratio of IC50 for chinese hamster V79 cells to IC50 for human PC3 cells; type: ADME, cell-based; conditions: V79 cells versus PC3 cells, read-out: Ratio IC50
[9] = Selectivity ratio of IC50 for human PBMC to IC50 for human HL60 cells; type: ADME, cell-based, HL-60; conditions: PBMC versus HL60 cells, read-out: Ratio IC50
OVCAR-3 = test: Induction of lipid peroxidation in human OVCAR3 cells assessed as increase in MDA level at 5 uM after 12 hrs by TBARS assay; type: functional, cell-based
Summary of the method: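 OVCAR-3 cells were treated for 12 h with 5 µM compound, with a DMSO vehicle and 150 µM H2O2 as controls. Cells were lysed in 15 mM Tris-HCl for 1 h, then TCA/0.25 M HCl was added and the lysate was heated with 6.7 mg/mL TBA for 15 min at 100 C. After centrifugation, TBARS were read at 532 nm against hydrolyzed 1,1,3,3-tetramethoxypropane as standard.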

[10] = Selectivity ratio of IC50 for chinese hamster V79 cells to IC50 for human OVCAR8 cells; type: ADME, cell-based, OVCAR-8; conditions: V79 cells versus OVCAR8 cells, read-out: Ratio IC50
[11] = Selectivity ratio of IC50 for MDCK cells to IC50 for human MDA-MB-435 cells; type: ADME, cell-based; conditions: dog (MDCK), MDCK cells versus MDA-MB-435 cells, read-out: Ratio IC50
[12] = Selectivity ratio of IC50 for human PBMC to IC50 for human MDA-MB-435 cells; type: ADME; conditions: PBMC versus MDA-MB-435 cells, read-out: Ratio IC50
[13] = Selectivity ratio of IC50 for chinese hamster V79 cells to IC50 for human HCT8 cells; type: ADME, cell-based, HCT-8; conditions: V79 cells versus HCT8 cells, read-out: Ratio IC50
[14] = Selectivity ratio of IC50 for human PBMC to IC50 for human PC3M cells; type: ADME, cell-based; conditions: PBMC versus PC3M cells, read-out: Ratio IC50
[15] = Selectivity ratio of IC50 for mouse L929 cells to IC50 for human OVCAR8 cells; type: ADME, cell-based; conditions: L929 cells versus OVCAR8 cells, read-out: Ratio IC50; summary of the method: as §1
[16] = Selectivity ratio of IC50 for MDCK cells to IC50 for human PC3M cells; type: ADME, cell-based; conditions: dog (MDCK), MDCK cells versus PC3M cells, read-out: Ratio IC50
[17] = Selectivity ratio of IC50 for human PBMC to IC50 for human OVCAR8 cells; type: ADME, cell-based, OVCAR-8; conditions: PBMC versus OVCAR8 cells, read-out: Ratio IC50
[18] = Selectivity ratio of IC50 for MDCK cells to IC50 for human OVCAR8 cells; type: ADME, cell-based, OVCAR-8; conditions: dog (MDCK), MDCK cells versus OVCAR8 cells, read-out: Ratio IC50
[19] = Selectivity ratio of IC50 for MDCK cells to IC50 for human HCT8 cells; type: ADME, cell-based; conditions: dog (MDCK), MDCK cells versus HCT8 cells, read-out: Ratio IC50
[20] = Selectivity ratio of IC50 for human PBMC to IC50 for human PC3 cells; type: ADME, cell-based, PC-3; conditions: PBMC versus PC3 cells, read-out: Ratio IC50
[21] = Selectivity ratio of IC50 for chinese hamster V79 cells to IC50 for human PC3M cells; type: ADME, cell-based; conditions: V79 cells versus PC3M cells, read-out: Ratio IC50

| SMILES | selectivity ratio [1] | selectivity ratio [3] | selectivity ratio [5] | selectivity ratio [6] | selectivity ratio [7] | selectivity ratio [8] | selectivity ratio [9] | Activity (OVCAR-3) | selectivity ratio [10] | selectivity ratio [13] | selectivity ratio [14] | selectivity ratio [15] | selectivity ratio [16] | selectivity ratio [17] | selectivity ratio [18] | selectivity ratio [19] | selectivity ratio [20] | selectivity ratio [21] | further results |
| --- | --- | --- | --- | --- | --- | --- | --- | --- | --- | --- | --- | --- | --- | --- | --- | --- | --- | --- | --- |
| CC1(C)OC2=C(CC1[Se]c1ccc(Br)cc1)C(=O)C(=O)c1ccccc12 (configuration not stated) | 1.1 | 1.5 | 1.1 | 1.5 | 0.8 | 2.3 | 2.1 | Active | 1.4 | 1.7 | 1.1 | 0.9 | 0.6 | 1.3 | 0.6 | 0.8 | 2.1 | 1.3 | selectivity ratio [2]: 1.7; selectivity ratio [4]: 1.1; selectivity ratio [11]: 0.8; selectivity ratio [12]: 1.5 |
| CCSC1CC2=C(OC1(C)C)c1ccccc1C(=O)C2=O (configuration not stated) | 1 | 1.8 | – | – | – | – | 2.2 | Active | 1.3 | 1.1 | – | 1.2 | – | 2.1 | 1.6 | 1.4 | – | – | – |
| CC1(C)OC2=C(CC1Sc1cccc(Cl)c1)C(=O)C(=O)c1ccccc12 (configuration not stated) | – | – | 1.4 | 2.2 | 1.4 | 1.9 | 3.2 | Active | – | – | 1.9 | – | 0.9 | – | – | – | 2.9 | 1.2 | – |
